Experimental data gathered from unrelated publications.
Protocols differ between the studies behind these lines. pIC50: −log10 of the molar value.
Cell line: M14
Read-out: cell growth or viability

COc1ccc(C(=O)/C=C/c2cccc(Br)c2)cc1S(N)(=O)=O
GI50 (SRB; 48 h): 1800 nM

COc1cccc(Oc2ccccc2NC(=O)CNC(=O)c2cccc3ccccc23)c1
GI50 (SRB; 48 h): 158 nM

O=C1NC(=NCc2cccs2)S/C1=C\c1ccc2ncccc2c1
pIC50: 5.00

COc1cc(-c2ccc(-c3ccc(C(=N)N)nc3)s2)cc(OC)c1OC
GI50 (SRB): 1660 nM

COc1ccc(C(=O)/C=C/c2cc3c(cc2Br)OCO3)cc1S(N)(=O)=O
GI50 (SRB; 48 h): 9100 nM

O=C1NCCc2[nH]c(-c3ccncc3)cc21
pIC50: 5.48

COc1ccc(-c2ccc(-c3ccc(C(=N)N)nc3)s2)cc1Cl
GI50 (SRB): 1730 nM

COc1ccc2c(c1)NC(=O)CN2c1nc(C)nc2c1CCC2
pIC50: 8.89
